According to ChEMBL document CHEMBL1129746, “Structure-based design of HIV protease inhibitors: sulfonamide-containing 5,6-dihydro-4-hydroxy-2-pyrones as non-peptidic inhibitors” (J Med Chem, 1996):

Experiments:
[1] = target: Human immunodeficiency virus type 1 protease (Human immunodeficiency virus 1, UniProt Q72874); assay: (§1) Tested for inhibition of HIV protease
Method in brief: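 Ki measured against a tandemly linked (single-chain) HIV protease construct, used because the native dimeric enzyme dissociates at low enzyme concentration.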

[2] = target: Human immunodeficiency virus 1; assay: Tested for antiviral activity in HIV-1 IIIB-infected H9 cells
[3] = target: Human immunodeficiency virus type 1 protease (Human immunodeficiency virus 1) (UniProt Q72874); assay: as §1
[4] = Totla clearance of compound reported after 5 mg/kg i.v. dose in rat; format: ADME, organism-based; design: dose 5 mg/kg, route intravenous; settings: in vivo, iv, read-out: CLtotal (converted)
Method in brief: (§2)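 Rats (n = 3) dosed intravenously at 5 mg/kg in 10% propylene glycol with 22.5% (hydroxypropyl)-β-cyclodextrin (2 mg/g formulation). Blood levels followed over time to derive total clearance and steady-state volume.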

[5] = Oral bioavailability of compound reported after 5 mg/kg i.v. dose in rat; format: ADME, organism-based; settings: in vivo, 10 mg/kg, in the assay text read “after 10 mg/kg oral dose” for “after 5 mg/kg i.v. dose”
Method in brief: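 Rats given 10 mg/kg orally (n = 9) in 0.01 M sodium hydroxide, pH 10, at 2 mg/g, and 5 mg/kg intravenously (n = 3) in 10% propylene glycol/22.5% hydroxypropyl-β-cyclodextrin. Time-course blood levels compared; F calculated relative to the intravenous dose.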

in vivo = settings: rat, plasma, iv, 5 mg/kg
[6] = target: Human immunodeficiency virus type 1 protease (Human immunodeficiency virus 1) (UniProt Q72874); assay: Compound was tested for inhibition of HIV protease in AZT Resistant HIV-1 clinical isolates in primary PBMC
Method in brief: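 A panel of 10 AZT-resistant HIV-1 clinical isolates was grown in primary PBMC using a standardized PBMC drug-susceptibility assay.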

Cathepsin D = Cathepsin D (Homo sapiens, UniProt P07339); assay: Compound was tested for inhibition human Cathepsin D
[7] = target: Human immunodeficiency virus type 1 protease (Human immunodeficiency virus 1, UniProt Q72874, L33I/L63I/Q7K); assay: Compound was tested for inhibition of HIV protease triple mutant (Q7K/L33I/L63I)
[8] = Volume distribution of compound reported after 5 mg/kg i.v. dose in rat; format: ADME, organism-based; design: dose 5 mg/kg, route intravenous; settings: in vivo, iv, read-out: Vss; method in brief: as §2
Pepsin A = Pepsin A (Homo sapiens, UniProt P0DJD9); assay: Inhibition of human pepsin
Cathepsin E = target: T1, Cathepsin E (Homo sapiens, UniProt P14091); assay: Compound was tested for inhibition human Cathepsin E
T1 sequence (P14091 whole entry): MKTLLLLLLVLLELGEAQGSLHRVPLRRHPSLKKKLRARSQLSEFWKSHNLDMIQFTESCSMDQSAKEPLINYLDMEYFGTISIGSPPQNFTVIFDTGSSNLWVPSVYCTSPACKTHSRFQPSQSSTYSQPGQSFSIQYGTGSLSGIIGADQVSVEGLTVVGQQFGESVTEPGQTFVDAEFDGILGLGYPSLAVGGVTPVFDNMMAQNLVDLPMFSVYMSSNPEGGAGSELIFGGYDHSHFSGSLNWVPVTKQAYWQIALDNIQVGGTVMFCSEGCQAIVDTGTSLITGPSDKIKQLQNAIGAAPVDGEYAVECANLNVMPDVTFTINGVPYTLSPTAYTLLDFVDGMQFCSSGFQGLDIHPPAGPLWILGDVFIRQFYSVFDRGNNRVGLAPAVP

[9] = test system: Human immunodeficiency virus type 1 protease (Human immunodeficiency virus 1), Q72874 [Q7K,L33I,L63I]

Chain of Pepsin A (P0DJD9 whole entry): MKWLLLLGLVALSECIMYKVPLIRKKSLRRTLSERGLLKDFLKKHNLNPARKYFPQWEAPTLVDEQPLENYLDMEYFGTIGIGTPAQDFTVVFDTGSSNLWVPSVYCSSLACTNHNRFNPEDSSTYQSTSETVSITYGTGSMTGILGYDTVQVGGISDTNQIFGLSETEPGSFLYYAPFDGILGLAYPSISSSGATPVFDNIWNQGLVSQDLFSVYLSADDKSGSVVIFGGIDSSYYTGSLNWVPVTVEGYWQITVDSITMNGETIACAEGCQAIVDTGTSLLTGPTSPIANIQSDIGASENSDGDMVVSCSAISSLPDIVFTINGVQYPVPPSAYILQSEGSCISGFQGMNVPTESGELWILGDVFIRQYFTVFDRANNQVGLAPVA
Chain of Cathepsin D (P07339 65-162 limits assumed): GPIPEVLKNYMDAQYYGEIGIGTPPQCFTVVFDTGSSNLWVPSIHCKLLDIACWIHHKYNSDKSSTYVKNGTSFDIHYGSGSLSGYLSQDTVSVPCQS
Chain of Cathepsin D (P07339 169-412 limits assumed): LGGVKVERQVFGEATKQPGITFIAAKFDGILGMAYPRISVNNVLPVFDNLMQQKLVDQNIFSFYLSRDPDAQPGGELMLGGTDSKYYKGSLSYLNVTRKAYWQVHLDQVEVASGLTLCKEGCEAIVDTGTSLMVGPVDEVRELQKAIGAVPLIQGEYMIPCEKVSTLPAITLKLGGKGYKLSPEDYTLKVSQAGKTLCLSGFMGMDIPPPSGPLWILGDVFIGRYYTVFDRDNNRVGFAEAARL

| SMILES | Ki [1] | IC50 [2] | IC90 [3] | also measured |
| --- | --- | --- | --- | --- |
| CCC[C@@]1(CCc2ccccc2)CC(=O)C([C@@H](CC)c2cccc(NS(=O)(=O)c3ccc(C(F)(F)F)cn3)c2)=C(O)O1 (stereo in doubt; form 2) [listing 1 of 2 here] | 0.032 nM | – | – | – |
| CCC(Cc1ccccc1)c1cc(O)c(C(CC)c2ccccc2)c(=O)o1 (configuration not stated) | – | 3000 nM | – | – |
| CCC[C@]1(CCc2ccccc2)CC(=O)C([C@@H](CC)c2cccc(NS(=O)(=O)c3cn(C)cn3)c2)=C(O)O1 (stereo in doubt; Vd) [listing 1 of 2 here] | – | – | > 1000 nM | – |
| CCC[C@]1(CCc2ccccc2)CC(=O)C([C@@H](CC)c2cccc(NS(=O)(=O)c3cn(C)cn3)c2)=C(O)O1 (stereo in doubt; Va) [listing 1 of 2 here] | 0.12 nM | 580 nM | – | – |
| CCC[C@]1(CCc2ccccc2)CC(=O)C([C@@H](CC)c2cccc(NS(=O)(=O)c3ccc(C#N)cn3)c2)=C(O)O1 | 0.12 nM | > 1000 nM | > 1000 nM | – |
| CCC[C@]1(CCc2ccccc2)CC(=O)C([C@@H](CC)c2cccc(NS(=O)(=O)c3cn(C)cn3)c2)=C(O)O1 (stereo in doubt; Vb) [listing 1 of 2 here] | – | – | 560 nM | – |
| CCCC1(CCc2ccccc2)CC(=O)C(C(CC)c2cccc(NS(=O)(=O)c3cccc4cccnc34)c2)=C(O)O1 (configuration not stated) | 3 nM | – | 3000 nM | – |
| CCCC1(CCc2ccccc2)CC(=O)C(C(CC)c2cccc(NS(=O)(=O)c3ccccc3)c2)=C(O)O1 (configuration not stated) | 17 nM | – | 7300 nM | – |
| CCC[C@@]1(CCc2ccccc2)CC(=O)C([C@@H](CC)c2cccc(NS(=O)(=O)c3ccc(C(F)(F)F)cn3)c2)=C(O)O1 (stereo in doubt; form 1) [listing 1 of 2 here] | – | – | 3000 nM | – |
| CCC[C@@]1(CCc2ccccc2)CC(O)=C([C@H](CC)c2cccc(NS(=O)(=O)c3ccc(C(F)(F)F)cn3)c2)C(=O)O1 | – | – | – | clearance [4]: 2.83 mL/min/kg; bioavailability [5]: 30%; half-life (in vivo): 5.4 h; IC90 [6]: 150 nM; Ki (Cathepsin D): 15000 nM; Ki [7]: < 1 nM; Vd [8]: 0.51 L/kg; Ki (Pepsin A): 2000 nM; Ki (Cathepsin E): 9000 nM |
| CCCC1(CCc2ccccc2)CC(=O)C(C(CC)c2cccc(NS(=O)(=O)c3ccc(F)cc3)c2)=C(O)O1 (configuration not stated) | 6 nM | – | 4300 nM | – |
| CCC[C@@]1(CCc2ccccc2)CC(O)=C([C@H](CC)c2cccc(NS(=O)(=O)c3ccc(C#N)cn3)c2)C(=O)O1 | 0.007 nM | – | 260 nM | – |
| CCCC1(CCc2ccccc2)CC(=O)C(C(CC)c2cccc(NS(=O)(=O)c3ccc(C#N)cc3)c2)=C(O)O1 (configuration not stated) | 8 nM | – | 4200 nM | – |
| CCC[C@@]1(CCc2ccccc2)CC(=O)C([C@@H](CC)c2cccc(NS(=O)(=O)c3ccc(C#N)cn3)c2)=C(O)O1 | 0.04 nM | 110 nM | 890 nM | – |
| CCC[C@]1(CCc2ccccc2)CC(=O)C([C@H](CC)c2cccc(NS(=O)(=O)c3ccc(C(F)(F)F)cn3)c2)=C(O)O1 | 0.018 nM | 140 nM | 840 nM | – |
| CCC[C@]1(CCc2ccccc2)CC(=O)C([C@@H](CC)c2cccc(NS(=O)(=O)c3cn(C)cn3)c2)=C(O)O1 (stereo in doubt; Vc) [listing 1 of 2 here] | – | – | > 1000 nM | – |
| CCCC1(CCc2ccccc2)C=c2oc(=O)c(C(CC)c3ccccc3)c(O)c2=CC1 (configuration not stated) | 35 nM | – | – | – |
| CCC[C@]1(CCc2ccccc2)CC(=O)C([C@@H](CC)c2cccc(NS(=O)(=O)c3cn(C)cn3)c2)=C(O)O1 (stereo in doubt; Vc) [listing 2 of 2 here] | 1 nM | > 1000 nM | – | – |
| CCC[C@]1(CCc2ccccc2)CC(=O)C([C@@H](CC)c2cccc(NS(=O)(=O)c3cn(C)cn3)c2)=C(O)O1 (stereo in doubt; Vb) [listing 2 of 2 here] | 0.06 nM | 130 nM | – | – |
| CCCC1(CCc2ccccc2)CC(=O)C(C(CC)c2cccc(NS(=O)(=O)c3cn(C)cn3)c2)=C(O)O1 (configuration not stated) | – | – | – | IC90 [9]: 900 nM; IC50 [7]: 500 nM; Ki [7]: 1 nM |
| CCC[C@@]1(CCc2ccccc2)CC(=O)C([C@@H](CC)c2cccc(NS(=O)(=O)c3ccc(C(F)(F)F)cn3)c2)=C(O)O1 (stereo in doubt; form 1) [listing 2 of 2 here] | 0.22 nM | – | – | – |
| CCC[C@@]1(CCc2ccccc2)CC(=O)C([C@@H](CC)c2cccc(NS(=O)(=O)c3ccc(C(F)(F)F)cn3)c2)=C(O)O1 (stereo in doubt; form 2) [listing 2 of 2 here] | – | – | 1800 nM | – |
| CCC[C@]1(CCc2ccccc2)CC(=O)C([C@@H](CC)c2cccc(NS(=O)(=O)c3cn(C)cn3)c2)=C(O)O1 (stereo in doubt; Va) [listing 2 of 2 here] | – | – | 1000 nM | – |
| CCC[C@]1(CCc2ccccc2)CC(=O)C([C@H](CC)c2cccc(NS(=O)(=O)c3ccc(C#N)cn3)c2)=C(O)O1 | 0.1 nM | 490 nM | 1000 nM | – |
| CCC[C@]1(CCc2ccccc2)CC(=O)C([C@@H](CC)c2cccc(NS(=O)(=O)c3cn(C)cn3)c2)=C(O)O1 (stereo in doubt; Vd) [listing 2 of 2 here] | 0.03 nM | > 1000 nM | – | – |
